Laboratory results: ChEMBL document CHEMBL3351507, “11H-Pyrido[3',2':4,5]pyrrolo[3,2-c]cinnoline and pyrido[3',2':4,5]pyrrolo[1,2-c][1,2,3]benzotriazine: two new ring systems with antitumor activity” (2014)
Activity calls are given as the source filed them. The rule behind the calls is not given here.

What was measured:
Jurkat [1] = test: Cell cycle arrest in human Jurkat cells assessed as accumulation at S phase at 0.25 uM after 24 hrs by propidium iodide staining-based flow cytometry (reference value: 15.5%); assay type: functional
[2] = Cytotoxicity against human OVCAR5 cells assessed as growth inhibition after 72 hrs by MTT assay; assay type: functional; settings: OVCAR-5, 72 h
Method in brief: (§1)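 NCI 60-cell-line panel screen. Compounds were tested at 5 concentrations in 10-fold dilution (10^-4 to 10^-8 M) across the full panel. GI50 was taken as the molar concentration giving 50% inhibition of net cell growth.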

CAKI-1 = test: Cytotoxicity against human Caki1 cells assessed as growth inhibition after 72 hrs by MTT assay; assay type: functional; settings: CAKI-1, 72 h
[3] = Cytotoxicity against human OVCAR3 cells assessed as growth inhibition after 72 hrs by MTT assay; assay type: functional; settings: OVCAR-3, 72 h; method in brief: as §1
MDA-MB-435 = test: Cytotoxicity against human MDA-MB-435 cells assessed as growth inhibition after 72 hrs by MTT assay; assay type: functional; settings: MDA-MB-435, 72 h
NCI-H322M = test: Cytotoxicity against human NCI-H322M cells assessed as growth inhibition after 72 hrs by MTT assay; assay type: functional
HOP-62 = test: Cytotoxicity against human HOP62 cells assessed as growth inhibition after 72 hrs by MTT assay; assay type: functional; settings: HOP-62, 72 h
HOP-92 = test: Cytotoxicity against human HOP92 cells assessed as growth inhibition after 72 hrs by MTT assay; assay type: functional; settings: HOP-92, 72 h
[4] = Cytotoxicity against human UO31 cells assessed as growth inhibition after 72 hrs by MTT assay; assay type: functional; settings: UO-31, 72 h; method in brief: as §1
M14 = test: Cytotoxicity against human M14 cells assessed as growth inhibition after 72 hrs by MTT assay; assay type: functional; settings: M14, 72 h
Jurkat [5] = test: Cell cycle arrest in human Jurkat cells assessed as accumulation at G2/M phase at 0.5 uM after 24 hrs by propidium iodide staining-based flow cytometry (reference value: 21.9%); assay type: functional
[6] = Cytotoxicity against human LoVo/DX cells assessed as growth inhibition after 72 hrs by MTT assay; assay type: functional
Method in brief: (§2)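 Cells were grown in medium with 10% heat-inactivated FBS plus penicillin/streptomycin: RPMI-1640 for Jurkat and CEM, DMEM for A-431, HAM's F12 for LoVo. The doxorubicin-resistant LoVo subclone was kept with 0.1 µg/mL doxorubicin. Cells were seeded at 5x10^3 per well and pre-incubated 24 h at 37 °C.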

SK-MEL-28 = test: Cytotoxicity against human SK-MEL-28 cells assessed as growth inhibition after 72 hrs by MTT assay; assay type: functional; settings: SK-MEL-28, 72 h; method in brief: as §1
MCF7 = test: Cytotoxicity against human MCF7 cells assessed as growth inhibition after 72 hrs by MTT assay; assay type: functional; settings: MCF7, 72 h
HT-29 = test: Cytotoxicity against human HT-29 cells assessed as growth inhibition after 72 hrs by MTT assay; assay type: functional; settings: HT-29, 72 h
U-251 = test: Cytotoxicity against human U251 cells assessed as growth inhibition after 72 hrs by MTT assay; assay type: functional; settings: U-251, 72 h; method in brief: as §1
NCI-H460 = test: Cytotoxicity against human NCI-H460 cells assessed as growth inhibition after 72 hrs by MTT assay; assay type: functional; settings: NCI-H460, 72 h
RPMI-8226 = test: Cytotoxicity against human RPMI8226 cells assessed as growth inhibition after 72 hrs by MTT assay; assay type: functional; settings: RPMI-8226, 72 h; method in brief: as §1
Jurkat [7] = test: Cell cycle arrest in human Jurkat cells assessed as accumulation at G2/M phase at 0.25 uM after 24 hrs by propidium iodide staining-based flow cytometry (reference value: 21.9%); assay type: functional
Malme-3M = test: Cytotoxicity against human MALME-3M cells assessed as growth inhibition after 72 hrs by MTT assay; assay type: functional
Jurkat [8] = test: Induction of apoptosis in human Jurkat cells assessed as caspase-8 activation at 500 nM after 6 hrs by plate reader analysis; assay type: functional, cell-based
Method in brief: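 Jurkat cells were treated with 500 nM compound for 6 h and 24 h, then lysed. Lysates were incubated with pNA-conjugated substrates: Ac-DEVD (caspase-3), Ac-IETD (caspase-8) and LEHD (caspase-9). pNA release was read at 405 nm and normalized to Bradford protein. Results are expressed as fold increase over untreated control.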

SR = test: Cytotoxicity against human SR cells assessed as growth inhibition after 72 hrs by MTT assay; assay type: functional; method in brief: as §1
SK-OV-3 = test: Cytotoxicity against human SKOV3 cells assessed as growth inhibition after 72 hrs by MTT assay; assay type: functional; settings: SK-OV-3, 72 h; method in brief: as §1
Jurkat [9] = test: Induction of apoptosis in human Jurkat cells assessed as loss of plasma membrane asymmetry at 250 to 500 nM after 6 hrs by annexin V-FITC/propidium iodide staining-based flow cytofluorimetric analysis; assay type: functional, cell-based
Method in brief: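 Jurkat cells were incubated with 250 or 500 nM compound for 6 h or 24 h. They were then double-stained with Annexin V-FITC and propidium iodide and analysed by flow cytometry (488 nm excitation; emission 525 and 585 nm). Mean ± SEM of 3 experiments.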

Jurkat [10] = test: Cell cycle arrest in human Jurkat cells assessed as accumulation at subG1 phase at 0.5 uM after 24 hrs by propidium iodide staining-based flow cytometry (reference value: 5.3%); assay type: functional
A-431 = test: Cytotoxicity against human A431 cells assessed as growth inhibition after 72 hrs by MTT assay; assay type: functional; settings: A-431, 72 h; method in brief: as §2
[11] = Cytotoxicity against human UACC62 cells assessed as growth inhibition after 72 hrs by MTT assay; assay type: functional; settings: UACC-62, 72 h; method in brief: as §1
Jurkat [12] = test: Induction of apoptosis in human Jurkat cells assessed as mitochondrial membrane potential depolarization after 24 hrs by JC-1 staining-based flow cytometry; assay type: functional, cell-based
Method in brief: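 After 24 h of treatment, Jurkat cells were resuspended in HBSS and stained with JC-1. Flow cytometry measured the percentage of cells with low potential (green monomer fluorescence). Mean ± SEM of 3 experiments.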

SF-295 = test: Cytotoxicity against human SF295 cells assessed as growth inhibition after 72 hrs by MTT assay; assay type: functional; settings: SF-295, 72 h; method in brief: as §1
[13] = Cytotoxicity against human EKVX cells assessed as growth inhibition after 72 hrs by MTT assay; assay type: functional
IGROV-1 = test: Cytotoxicity against human IGROV1 cells assessed as growth inhibition after 72 hrs by MTT assay; assay type: functional; settings: IGROV-1, 72 h
SK-MEL-2 = test: Cytotoxicity against human SK-MEL-2 cells assessed as growth inhibition after 72 hrs by MTT assay; assay type: functional; settings: SK-MEL-2, 72 h; method in brief: as §1
NCI-H23 = test: Cytotoxicity against human NCI-H23 cells assessed as growth inhibition after 72 hrs by MTT assay; assay type: functional; settings: NCI-H23, 72 h
HCC 2998 = test: Cytotoxicity against human HCC2998 cells assessed as growth inhibition after 72 hrs by MTT assay; assay type: functional; settings: HCC 2998, 72 h
Jurkat [14] = test: Cell cycle arrest in human Jurkat cells assessed as accumulation at G1 phase at 0.25 uM after 24 hrs by propidium iodide staining-based flow cytometry (reference value: 62.6%); assay type: functional
[15] = Cytotoxicity against human HCT15 cells assessed as growth inhibition after 72 hrs by MTT assay; assay type: functional; settings: HCT-15, 72 h
[16] = Cytotoxicity against human HCT116 cells assessed as growth inhibition after 72 hrs by MTT assay; assay type: functional; settings: HCT-116, 72 h

Structure (SMILES)	GI50 [2] [nM]	GI50 (CAKI-1) [nM]	GI50 [3] [nM]	GI50 (MDA-MB-435) [nM]	GI50 (NCI-H322M) [nM]	GI50 (HOP-62) [nM]	GI50 (HOP-92) [nM]	GI50 [4] [nM]	GI50 (M14) [nM]	GI50 (SK-MEL-28) [nM]	GI50 (MCF7) [nM]	GI50 (HT-29) [nM]	GI50 (U-251) [nM]	GI50 (NCI-H460) [nM]	GI50 (RPMI-8226) [nM]	GI50 (Malme-3M) [nM]	GI50 (SR) [nM]	GI50 (SK-OV-3) [nM]	GI50 [11] [nM]	GI50 (SF-295) [nM]	other results
COc1ccc2c(c1)nnc1c3cccnc3[nH]c21	5720	110	960	1440	10000	5470	82	120	1070	11800	230	750	930	1930	730	1060	31	2690	910	1590	Activity (Jurkat [1]): 24.1%; Activity (Jurkat [5]): 38.2%; GI50 [6]: 1210 nM; Activity (Jurkat [7]): 45.7%; Activity (Jurkat [8]): Active; Activity (Jurkat [9]): inactive; Activity (Jurkat [10]): 39.8%; GI50 (A-431): 2350 nM; Activity (Jurkat [12]): Dose-dependent effect; GI50 [13]: 2820 nM; GI50 (IGROV-1): 310 nM; GI50 (SK-MEL-2): 1960 nM; GI50 (NCI-H23): 5500 nM; GI50 (HCC 2998): 8230 nM; Activity (Jurkat [14]): 30.2%; GI50 [15]: 2260 nM; GI50 [16]: 210 nM
O=Nc1c2cccnc2n2nnc3ccc(Cl)cc3c12	1380	130	250	1260	8600	1440	100	650	1190	1060	570	910	1270	1330	170	1220	17	2980	2360	2070	GI50 [13]: 1830 nM; GI50 (IGROV-1): 1350 nM; GI50 (SK-MEL-2): 2280 nM; GI50 (NCI-H23): 1170 nM; GI50 (HCC 2998): 8400 nM; GI50 [15]: 960 nM; GI50 [16]: 190 nM
COc1cc2nnn3c4ncccc4c(N=O)c3c2cc1OC	2690	48	460	2380	22700	1900	39	400	1710	9100	260	790	600	2610	110	2890	18	4020	2920	2620	Activity (Jurkat [1]): 15.4%; Activity (Jurkat [5]): 54.3%; GI50 [6]: 4330 nM; Activity (Jurkat [7]): 47.3%; Activity (Jurkat [8]): Active; Activity (Jurkat [9]): inactive; Activity (Jurkat [10]): 21.7%; GI50 (A-431): 1410 nM; Activity (Jurkat [12]): Dose-dependent effect; GI50 [13]: 3310 nM; GI50 (IGROV-1): 1940 nM; GI50 (SK-MEL-2): 17300 nM; GI50 (NCI-H23): 2220 nM; GI50 (HCC 2998): 1000 nM; Activity (Jurkat [14]): 37.3%; GI50 [15]: 1620 nM; GI50 [16]: 61 nM
COc1ccc2c(c1)nnn1c3ncccc3c(N=O)c21	8020	89	1110	1940	9670	7510	42	76	1570	3480	130	620	720	1670	260	770	9	1680	850	4690	Activity (Jurkat [1]): 25.1%; Activity (Jurkat [5]): 44.7%; GI50 [6]: 650 nM; Activity (Jurkat [7]): 39.4%; Activity (Jurkat [8]): Active; Activity (Jurkat [9]): inactive; Activity (Jurkat [10]): 39.1%; GI50 (A-431): 930 nM; Activity (Jurkat [12]): Dose-dependent effect; GI50 [13]: 3380 nM; GI50 (IGROV-1): 110 nM; GI50 (SK-MEL-2): 2180 nM; GI50 (NCI-H23): 5170 nM; GI50 (HCC 2998): 7230 nM; Activity (Jurkat [14]): 35.5%; GI50 [15]: 3130 nM; GI50 [16]: 60 nM
COc1cc2nnc3c4cccnc4[nH]c3c2cc1OC	2530	180	1150	2230	20600	2260	210	490	1790	4490	340	1340	920	2460	190	2280	39	2290	2490	2430	GI50 [13]: 2430 nM; GI50 (IGROV-1): 1730 nM; GI50 (SK-MEL-2): 11300 nM; GI50 (NCI-H23): 2340 nM; GI50 (HCC 2998): 1950 nM; GI50 [15]: 1430 nM; GI50 [16]: 130 nM
